Laboratory results: ChEMBL document CHEMBL3864177, “Dipeptidyl Nitroalkenes as Potent Reversible Inhibitors of Cysteine Proteases Rhodesain and Cruzain” (ACS Med Chem Lett, 2016)
The source made the active and inactive calls. The calls are words filed in the database; no cut-off is given here.

Experiments:
[1] = Stability of the compound in HMI-9 medium after 24 hrs; assay type: physicochemical
[2] = biological target: T1, Cathepsin B (Homo sapiens, UniProt P07858); assay: Inhibition of human cathepsin B
[3] = test system: Trypanosoma brucei brucei; assay: Antitrypanosomal activity against Trypanosoma brucei brucei expressing BS449 after 48 hrs by ATPlite-luciferase reporter gene assay; assay type: functional
[4] = test system: Trypanosoma brucei brucei; assay: Antitrypanosomal activity against Trypanosoma brucei brucei expressing BS449 after 72 hrs by ATPlite-luciferase reporter gene assay; assay type: functional
[5] = biological target: T2, Procathepsin L (Homo sapiens, UniProt P07711); assay: Inhibition of human cathepsin L
Target sequence in this assay (P07711 whole entry): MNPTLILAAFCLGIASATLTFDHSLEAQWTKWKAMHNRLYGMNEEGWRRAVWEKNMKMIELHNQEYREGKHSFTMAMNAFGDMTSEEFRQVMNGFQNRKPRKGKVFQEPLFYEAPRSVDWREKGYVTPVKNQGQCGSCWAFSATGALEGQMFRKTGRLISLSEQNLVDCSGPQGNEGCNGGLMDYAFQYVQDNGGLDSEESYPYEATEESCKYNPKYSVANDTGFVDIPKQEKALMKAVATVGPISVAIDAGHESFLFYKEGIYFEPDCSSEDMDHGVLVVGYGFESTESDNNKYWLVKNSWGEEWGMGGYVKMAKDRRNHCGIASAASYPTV

[6] = test system: Trypanosoma brucei brucei; assay: Antitrypanosomal activity against Trypanosoma brucei brucei expressing BS449 after 24 hrs by ATPlite-luciferase reporter gene assay; assay type: functional
[7] = biological target: Rhodesain (Trypanosoma brucei rhodesiense, UniProt Q95PM0); assay: Inhibition of Trypanosoma brucei rhodesiense rhodesain expressed in Pichia pastoris using Cbz-Phe-Arg-AMC as substrate after 15 to 30 mins by fluorescence spectrophotometric analysis
[8] = biological target: Cruzipain (Trypanosoma cruzi, UniProt P25779); assay: Inhibition of Trypanosoma cruzi cruzain
[9] = biological target: Rhodesain (Trypanosoma brucei rhodesiense) (UniProt Q95PM0); assay: Reversible inhibition of Trypanosoma brucei rhodesiense rhodesain assessed as enzyme activity recovery preincubated for 5 mins followed by substrate addition measured after 60 mins by dialysis assay relative to control; set-up: scale not given: the % may be the effect or the level left
[10] = biological target: Rhodesain (Trypanosoma brucei rhodesiense) (UniProt Q95PM0); assay: Reversible inhibition of Trypanosoma brucei rhodesiense rhodesain assessed as enzyme activity recovery preincubated for 5 mins followed by substrate addition measured after 90 mins by dialysis assay relative to control; set-up: scale not given: the % may be the effect or the level left
[11] = biological target: Rhodesain (Trypanosoma brucei rhodesiense) (UniProt Q95PM0); assay: Reversible inhibition of Trypanosoma brucei rhodesiense rhodesain assessed as enzyme activity recovery preincubated for 5 mins followed by substrate addition measured after 30 mins by dialysis assay relative to control; set-up: scale not given: the % may be the effect or the level left
[12] = biological target: Rhodesain (Trypanosoma brucei rhodesiense) (UniProt Q95PM0); assay: Reversible inhibition of Trypanosoma brucei rhodesiense rhodesain assessed as enzyme activity recovery preincubated for 5 mins followed by substrate addition measured after 120 mins by dialysis assay relative to control; set-up: scale not given: the % may be the effect or the level left
[13] = biological target: T2, Procathepsin L; assay: Reversible inhibition of human cathepsin L assessed as enzyme activity recovery at 0.1 to 5 times IC50 preincubated for 5 mins followed by substrate addition measured up to 1500 sec by dilution assay
Target sequence in this assay (P07711 114-333 limits assumed): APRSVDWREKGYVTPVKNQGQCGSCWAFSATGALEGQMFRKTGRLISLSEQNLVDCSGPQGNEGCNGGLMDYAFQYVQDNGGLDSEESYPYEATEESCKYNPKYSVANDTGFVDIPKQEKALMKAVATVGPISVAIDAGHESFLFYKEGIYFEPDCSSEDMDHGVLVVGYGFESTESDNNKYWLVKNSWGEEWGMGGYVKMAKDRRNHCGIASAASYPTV

[14] = biological target: T1, Cathepsin B; assay: Reversible inhibition of human cathepsin B assessed as enzyme activity recovery at 0.1 to 5 times IC50 preincubated for 5 mins followed by substrate addition measured up to 1500 sec by dilution assay
[15] = biological target: Rhodesain (Trypanosoma brucei rhodesiense) (UniProt Q95PM0); assay: Binding affinity to Trypanosoma brucei rhodesiense 15N-labeled rhodesain expressed in Pichia pastoris at 1:1 molar ratio of protein:inhibitor incubated for 15 mins by 1H[…]TROSY-HSQC spectra analysis
In short: (§1)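 15N-labelled rhodesain was mixed with inhibitor at 1:1 mol/mol, incubated 15 min, and a 1H–15N TROSY-HSQC spectrum was recorded. Inhibitor in DMSO-d6 was then added to reach a 1:3 protein/inhibitor ratio, incubated a further 7 min, and the spectrum was re-recorded.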

[16] = biological target: Rhodesain (Trypanosoma brucei rhodesiense) (UniProt Q95PM0); assay: Binding affinity to Trypanosoma brucei rhodesiense 15N-labeled rhodesain expressed in Pichia pastoris at 1:3 molar ratio of protein:inhibitor incubated for 22 mins by 1H[…]TROSY-HSQC spectra analysis; in short: as §1

Chain of Rhodesain (Trypanosoma brucei rhodesiense) (Q95PM0 1-450): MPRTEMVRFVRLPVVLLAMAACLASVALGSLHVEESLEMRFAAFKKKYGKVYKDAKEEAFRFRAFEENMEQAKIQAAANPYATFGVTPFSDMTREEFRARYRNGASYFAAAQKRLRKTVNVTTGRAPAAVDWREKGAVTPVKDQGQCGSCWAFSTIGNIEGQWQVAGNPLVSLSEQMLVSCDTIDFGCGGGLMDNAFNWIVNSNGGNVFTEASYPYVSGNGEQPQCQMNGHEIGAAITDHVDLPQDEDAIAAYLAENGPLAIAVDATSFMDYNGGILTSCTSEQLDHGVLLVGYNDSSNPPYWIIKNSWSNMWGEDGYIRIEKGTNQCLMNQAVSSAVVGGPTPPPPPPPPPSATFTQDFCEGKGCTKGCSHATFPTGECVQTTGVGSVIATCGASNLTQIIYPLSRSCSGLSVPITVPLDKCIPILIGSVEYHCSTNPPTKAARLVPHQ
Chain of Rhodesain (Q95PM0 whole entry): as the sequence (Q95PM0 1-450) above
Chain of Cruzipain (P25779 whole entry): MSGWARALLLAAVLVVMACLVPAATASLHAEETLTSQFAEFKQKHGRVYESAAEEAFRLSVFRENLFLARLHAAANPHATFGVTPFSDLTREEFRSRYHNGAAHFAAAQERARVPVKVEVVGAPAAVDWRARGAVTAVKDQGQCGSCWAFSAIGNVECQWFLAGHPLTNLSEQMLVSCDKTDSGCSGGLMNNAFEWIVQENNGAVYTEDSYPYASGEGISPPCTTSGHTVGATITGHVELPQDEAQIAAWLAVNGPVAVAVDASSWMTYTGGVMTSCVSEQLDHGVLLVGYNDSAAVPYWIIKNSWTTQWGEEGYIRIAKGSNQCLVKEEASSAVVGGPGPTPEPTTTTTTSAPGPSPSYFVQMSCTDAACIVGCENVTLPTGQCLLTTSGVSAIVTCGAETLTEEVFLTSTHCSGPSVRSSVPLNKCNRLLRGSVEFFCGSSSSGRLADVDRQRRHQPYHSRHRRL

| Structure (SMILES) | Stability [1] | Ki [2] [nM] | EC50 [3] [nM] | EC50 [4] [nM] | Ki [5] [nM] | EC50 [6] [nM] | Ki [7] [nM] | Ki [8] [nM] | Activity [9] [%] | Activity [10] [%] | Activity [11] [%] | Activity [12] [%] | reversible inhibition (enzyme activity recovery) [13] | inhibition [14] | Activity [15] | Activity [16] |
| --- | --- | --- | --- | --- | --- | --- | --- | --- | --- | --- | --- | --- | --- | --- | --- | --- |
| O=C(N[C@@H](Cc1ccccc1)C(=O)N[C@H](/C=C/[N+](=O)[O-])CCc1ccccc1)OCc1ccccc1 | Unstable | 34 | 2100 | 3450 | 19.6 | 1620 | 4.2 | 11 | – | – | – | – | – | – | – | – |
| CC(C)C[C@H](NC(=O)OCc1ccccc1)C(=O)N[C@H](/C=C/[N+](=O)[O-])CCc1ccccc1 | – | 72 | – | – | 27 | – | 14 | 17 | 46 | 76 | 22 | 110 | – | – | – | – |
| CC(C)C[C@@H](/C=C/[N+](=O)[O-])NC(=O)[C@H](CC(C)C)NC(=O)OCc1ccccc1 | – | 210 | – | – | 46 | – | 18.4 | 25 | 26 | 35 | 17 | 49 | Active | Active | – | – |
| C[C@@H](/C=C/[N+](=O)[O-])NC(=O)[C@H](Cc1ccccc1)NC(=O)OCc1ccccc1 | Unstable | 8 | 7170 | 10800 | 11 | 5640 | 0.49 | 0.44 | – | – | – | – | Active | – | – | – |
| CN1CCN(C(=O)N[C@@H](Cc2ccccc2)C(=O)N[C@H](/C=C/S(=O)(=O)c2ccccc2)CCc2ccccc2)CC1 | – | – | – | – | – | – | – | – | 2 | 0 | 0 | 3 | – | – | – | – |
| N=C(NCCCCCCNC(=N)NC(=N)Nc1ccc(Cl)cc1)NC(=N)Nc1ccc(Cl)cc1 [CHLORHEXIDINE] | – | – | 410 | 430 | – | 430 | – | – | – | – | – | – | – | – | – | – |
| C/C(=C\[C@H](C)NC(=O)[C@H](CC(C)C)NC(=O)OCc1ccccc1)[N+](=O)[O-] | – | 3200 | – | – | 2020 | – | 544 | – | – | – | – | – | – | – | – | – |
| CC(C)C[C@@H](/C=C/[N+](=O)[O-])NC(=O)[C@H](Cc1ccccc1)NC(=O)OCc1ccccc1 | Unstable | 68 | 1310 | 2060 | 30 | 990 | 6.5 | 16 | 24 | 29 | 16 | 47 | Active | – | Active | Active |
| CC(C)C[C@H](NC(=O)OCc1ccccc1)C(=O)N[C@@H](C)/C=C/[N+](=O)[O-] | – | 310 | – | – | 200 | – | 30 | 130 | – | – | – | – | – | Active | – | – |
| O=C(N[C@@H](Cc1ccccc1)C(=O)N[C@H](/C=C/[N+](=O)[O-])Cc1ccccc1)OCc1ccccc1 | – | 310 | – | – | 110 | – | 29 | 130 | – | – | – | – | – | – | – | – |
| C/C(=C\[C@H](C)NC(=O)[C@H](Cc1ccccc1)NC(=O)OCc1ccccc1)[N+](=O)[O-] | – | 6300 | – | – | 280 | – | 50 | – | – | – | – | – | – | – | – | – |
| CC(C)C[C@H](NC(=O)OCc1ccccc1)C(=O)N[C@H](/C=C/[N+](=O)[O-])Cc1ccccc1 | – | 710 | – | – | 49 | – | 18 | 28 | – | – | – | – | Active | – | – | – |
